# Data: PubChem BioAssay AID504525 (Broad Institute, 2011)
# Calls of active or inactive are those of the source.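 The calls were made as follows: active = fitted dose curve showing toxicity with half-maximal concentration at most ten times the top tested dose; inconclusive = flat curve with 30 to 70% toxicity, or poor fit; inactive = the rest.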
# Experiment: mammalian cell viability loss with fluconazole – NIH-3T3, powder samples, set 7, cytotoxicity control for antifungal drug resistance project, dose response (AID 504525)
# Conditions: NIH-3T3 viability with fluconazole, Alamar Blue, 48 h; series mostly up to 26 µM
# Procedure, shortened: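 Reagent: fluconazole co-treatment at 8 µg/mL final; material: NIH 3T3 fibroblast cells, Alamar Blue viability; technique: Alamar Blue fluorescence at 1:200 final dilution, excitation 544 nm, emission 590 nm; times: 48 h compound exposure at 37 °C; dosing: test compound dose series, top final amount 26 µM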
row,SMILES,outcome
1,COC(=O)Cn1nc(C2CCCCC2)c2ccccc21,inactive
2,CCc1nn(CC(=O)OC)c2ccccc12,inactive
3,COC(=O)Cn1nc(-c2cnco2)c2ccccc21,inactive
4,CN1CCN(C(=O)Cn2c3ccccc3c3nc4n(c(=O)c32)CCS4)CC1,inactive
5,COC(=O)Cn1nc(-c2cccc(OC)c2)c2ccccc21,inactive
6,COC(=O)Cn1nc(-c2cscn2)c2ccccc21,inactive
7,COC(=O)Cn1nc(-c2cccc(F)c2)c2ccccc21,inactive
8,CC1(O)CN(C(=O)Cn2c3ccccc3c3nc4n(c(=O)c32)CCS4)C1,inactive
9,O=C(Cn1c2ccccc2c2nc3n(c(=O)c21)CCS3)N1CCC(F)(F)CC1,inactive
10,COC(=O)Cn1nc(C2CC2)c2ccccc21,inactive
11,O=C(O)Cn1c2ccc(F)cc2c2nc3n(c(=O)c21)CCS3,inactive
12,O=C(O)Cn1c2ccccc2c2nc3n(c(=O)c21)CCS3,inactive
13,COC(=O)Cn1nc(-c2ccccc2)c2cccnc21,inactive
14,COC(=O)Cn1c2ccc(F)cc2c2nc3n(c(=O)c21)CCS3,inactive
15,O=C(Cn1c2ccccc2c2nc3n(c(=O)c21)CCS3)N1CCC(F)(F)C1,inactive
16,O=C(Cn1c2ccccc2c2nc3n(c(=O)c21)CCS3)N1CC=CC1,inactive
17,COC(=O)Cn1nc(-c2cccnc2)c2ccccc21,inactive
18,COC(=O)Cn1nc(C(C)(C)C)c2ccccc21,inactive
19,O=C(Cn1c2ccc(F)cc2c2nc3n(c(=O)c21)CCS3)N1CC=CC1,inactive
20,O=C(Cn1c2ccc(F)cc2c2nc3n(c(=O)c21)CCS3)N1CCC(F)(F)C1,inactive
